Measurements from ChEMBL document CHEMBL1157151, “Design and synthesis of N-(3,5-difluoro-4-hydroxyphenyl)benzenesulfonamides as aldose reductase inhibitors” (Bioorg Med Chem, 2008).

Assays:
[1] = DPPH radical scavenging activity; format: functional
Procedure, shortened: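 Compound in ethanol mixed with ethanolic DPPH; final 0.2–0.0125 mM compound, 0.2 mM DPPH. Absorbance loss at 517 nm followed. IC50 from nine concentrations at 270 min steady state; EC50 = IC50/[DPPH]. Initial rate from linear absorbance decrease over first 30 s at equimolar 0.2 mM. Triplicate.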

[2] = Antioxidant activity assessed as inhibition of DOPC liposomes; format: functional
Procedure, shortened: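 Unilamellar DOPC liposomes (final 0.8 mM) in 20 mM phosphate buffer pH 7.4 incubated with test compound (10–300 µM) and AAPH initiator (final 10 mM), 50 °C, 80 min. Lipid hydroperoxides extracted with CHCl₃/MeOH (2:1) containing BHT, measured by thiocyanate method at 500 nm against cumene hydroperoxide calibration. IC50 by least-squares fit of linear part of semilog % inhibition plot; triplicate.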

[3] = target: Aldo-keto reductase family 1 member B1 (Rattus norvegicus, UniProt P07943); assay: Inhibition of aldose reductase in rat lenses
Procedure, shortened: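 Activity read spectrophotometrically as NADPH oxidation. Five concentrations; IC50 by least-squares fit of linear portion of log(dose)–response curve; triplicate.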

Jejunum [4] = assay: Apparent permeability from mucosal to serosal side in Wistar rat jejunum; format: functional, tissue-based
Procedure, shortened: (§1)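 Jejunum from starved male Wistar rats (250–320 g), 1 cm² exposed, in side-by-side diffusion chambers; 25 min preincubation. Donor: 0.479 mM compound, 10 µM fluorescein paracellular marker, glucose or mannitol in Ringer buffer, applied mucosal (M–S) or serosal (S–M). Acceptor sampled every 25 min to 175 min. Viability checked by PD, Isc, TEER. HPLC-UV 220 nm, fluorescein by fluorescence. Papp calculated.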

Jejunum [5] = assay: Apparent permeability from serosal to mucosal side in Wistar rat jejunum; format: functional, tissue-based; procedure, shortened: as §1
Jejunum [6] = assay: Ratio of permeability from serosal to mucosal over mucosal to serosal side of the Wistar rat jejunum

In the case of `Cc1c(C)c2c(c(C)c1O)CCC(C)(C(=O)O)O2` (centres undefined) [TROLOX], the IC50 [1] is reported as 37 µM and the IC50 [2] is reported as 93.5 µM.

Compound `O=S(=O)(Nc1cc(F)c(O)c(F)c1)c1ccccc1` has an IC50 [3] of 32.9 µM, an IC50 [1] of 49 µM and an IC50 [2] of 95.9 µM. The permeability (Jejunum [4]) was 6.34 ×10⁻⁶ cm/s, the permeability (Jejunum [5]) was 2.91 ×10⁻⁶ cm/s and the Ratio (Jejunum [6]) was 0.46.

`O=[N+]([O-])c1ccc(S(=O)(=O)Nc2cc(F)c(O)c(F)c2)cc1` gave an IC50 [3] of 44.4 µM.

With `CC(/C=C1\SC(=S)N(CC(=O)O)C1=O)=C\c1ccccc1` the permeability (Jejunum [4]) was 4.34 ×10⁻⁶ cm/s, the permeability (Jejunum [5]) was 10.9 ×10⁻⁶ cm/s and the Ratio (Jejunum [6]) was 2.5.

`COc1ccc(S(=O)(=O)Nc2cc(F)c(O)c(F)c2)cc1` gave an IC50 [3] of 15.5 µM.

For `Nc1ccc(S(=O)(=O)Nc2cc(F)c(O)c(F)c2)cc1`, the IC50 [3] was 14.1 µM.
